Data taken from ChEMBL document CHEMBL4732207, “Design, Synthesis and Structure-Activity Relationship Studies of Glycosylated Derivatives of Marine Natural Product Lamellarin D” (Eur J Med Chem, 2021).
In brackets after ≈: the same amount, converted by molar mass. Activity calls are given as the source filed them. The calls are words filed in the database; no cut-off is given here.

How the values were obtained:
A549 = assay: Cytotoxicity against human A549 cells assessed as reduction in cell viability incubated for 72 hrs by MTT assay; assay type: functional, cell-based; conditions: A549, 72 h
Procedure, shortened: (§1)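 Cells resuspended in DMEM plus 10% FBS and seeded at 5 000 cells/well. They were incubated overnight at 37 °C in 5% CO2, then exposed to serial dilutions for 72 h at 37 °C. Medium was replaced with fresh medium containing 0.5 mg/mL MTT for 4 h, formazan dissolved in DMSO, and A540 read. Proliferation = A540 treated/control ×100%. IC50 is the concentration inhibiting proliferation by 50%.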

HepG2 = assay: Cytotoxicity against human HepG2 cells assessed as reduction in cell viability incubated for 72 hrs by MTT assay; assay type: functional, cell-based; conditions: HepG2, 72 h; procedure, shortened: as §1
MDA-MB-231 [1] = assay: Cytotoxicity against human MDA-MB-231 cells assessed as reduction in cell viability incubated for 72 hrs by MTT assay; assay type: functional, cell-based; conditions: MDA-MB-231, 72 h; procedure, shortened: as §1
HCT-116 = assay: Cytotoxicity against human HCT-116 cells assessed as reduction in cell viability incubated for 72 hrs by MTT assay; assay type: functional, cell-based; conditions: HCT-116, 72 h; procedure, shortened: as §1
HGC-27 = assay: Cytotoxicity against human HGC-27 cells assessed as reduction in cell viability incubated for 72 hrs by MTT assay; assay type: functional, cell-based; conditions: HGC-27, 72 h; procedure, shortened: as §1
[2] = Aqueous solubility of compound in deionized water by HPLC-HRMS analysis; assay type: physicochemical; conditions: buffer
[3] = molecular target: T1, DNA topoisomerase 1 (Homo sapiens) (UniProt P11387); assay: Inhibition of topoisomerase 1 (unknown origin) assessed as reduction in relaxation of supercoiled plasmid pBR322 DNA at 10 uM incubated for 30 mins by agarose gel electrophoresis
T1 sequence (whole entry): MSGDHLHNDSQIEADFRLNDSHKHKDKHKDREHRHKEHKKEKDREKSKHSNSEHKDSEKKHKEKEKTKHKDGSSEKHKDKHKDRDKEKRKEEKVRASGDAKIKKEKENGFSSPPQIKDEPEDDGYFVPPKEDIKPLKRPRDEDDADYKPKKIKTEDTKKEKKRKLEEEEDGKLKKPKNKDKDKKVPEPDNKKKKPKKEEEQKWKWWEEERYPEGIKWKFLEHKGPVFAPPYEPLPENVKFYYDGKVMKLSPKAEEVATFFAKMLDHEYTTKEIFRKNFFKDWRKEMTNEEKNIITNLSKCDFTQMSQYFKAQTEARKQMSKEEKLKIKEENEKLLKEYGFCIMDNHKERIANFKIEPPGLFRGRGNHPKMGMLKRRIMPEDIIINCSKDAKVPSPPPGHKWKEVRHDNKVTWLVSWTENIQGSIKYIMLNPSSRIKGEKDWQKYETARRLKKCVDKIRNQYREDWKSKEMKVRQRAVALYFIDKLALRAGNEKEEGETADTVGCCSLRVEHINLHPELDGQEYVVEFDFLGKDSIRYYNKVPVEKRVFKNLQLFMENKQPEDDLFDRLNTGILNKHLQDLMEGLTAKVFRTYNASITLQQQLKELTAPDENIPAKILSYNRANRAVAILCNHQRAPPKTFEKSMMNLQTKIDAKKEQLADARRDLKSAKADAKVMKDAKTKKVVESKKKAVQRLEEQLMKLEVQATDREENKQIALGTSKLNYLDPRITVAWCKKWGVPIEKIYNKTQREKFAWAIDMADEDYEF
Procedure, shortened: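 Reaction mix held 10X Topo I buffer, supercoiled pBR322 (250 ng), Topo I (2 U) and compound at 10 µM, incubated 37 °C for 30 min. Stopped with 10% SDS, then proteinase K digestion for 30 min. Products run on 1% agarose without stain, post-stained with 4s Green for 50 min and imaged under UV. Read-out is loss of relaxation.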

MDA-MB-231 [4] = assay: Induction of cell cycle arrest in human MDA-MB-231 cells assessed as increase in accumulation of G2/M phase incubated for 24 hrs by PI staining based flow cytometry analysis; assay type: functional; conditions: dose 10-50 nM
Procedure, shortened: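 MDA-MB-231 cells (5 × 10^5) seeded in six-well plates, cultured overnight at 37 °C, then treated at 10, 20 or 50 nM for 24 h. Lamellarin D was the positive control at 20 and 50 nM. Cells were trypsinized, washed twice in PBS and fixed in 70% ethanol overnight at −20 °C. After washing, cells were stained with propidium iodide. Phase distribution was read by flow cytometry.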

MDA-MB-231 [5] = assay: Induction of apoptosis in human MDA-MB-231 cells at 50 nM incubated for 24 hrs by annexin-V-FITC and PI staining based flow cytometry analysis; assay type: functional, cell-based

SMILES | solubility [2] | inhibition [3] | IC50 (A549) | IC50 (HepG2) | IC50 (MDA-MB-231 [1]) | IC50 (HCT-116) | IC50 (HGC-27) | Activity (MDA-MB-231 [4]) | Activity (MDA-MB-231 [5])
COc1cc(-c2c3c4cc(OC)c(O)cc4oc(=O)c3n3ccc4cc(O)c(OC)cc4c23)ccc1O [LAMELLARIN D] | 0.56 nM (≈ 0.28 ng/mL) | Active | 0.004 µM | 0.088 µM | 0.031 µM | 0.025 µM | 0.236 µM | Dose-dependent effect | –
COc1cc2c(cc1O)oc(=O)c1c2c(-c2ccc(O[C@@H]3O[C@H](CO)[C@H](O)[C@H](O)[C@H]3O)c(OC)c2)c2c3cc(OC)c(O)cc3ccn21 | 0.49 nM (≈ 0.324 ng/mL) | Active | > 50 µM | > 50 µM | > 50 µM | 13.7 µM | 16.6 µM | – | –
COc1cc(-c2c3c4cc(OC)c(O)cc4oc(=O)c3n3ccc4cc(O[C@@H]5O[C@H](CO)[C@@H](O)[C@H]5O)c(OC)cc4c23)ccc1O | – | – | 4.12 µM | 0.937 µM | 5.08 µM | 1.28 µM | 1.24 µM | – | –
COc1cc2c(ccn3c2c(-c2ccc(O[C@@H]4O[C@H](CO)[C@@H](O)[C@H](O)[C@H]4O)c(OC)c2)c2c4cc(OC)c(O[C@@H]5O[C@H](CO)[C@@H](O)[C@H](O)[C@H]5O)cc4oc(=O)c23)cc1O | 257.55 nM (≈ 212 ng/mL) | Active | 16.4 µM | 28.8 µM | 7.37 µM | 6.77 µM | 7.22 µM | – | –
COc1cc2c(cc1O)oc(=O)c1c2c(-c2ccc(O[C@@H]3O[C@H](CO)[C@@H](O)[C@H](O)[C@H]3O)c(OC)c2)c2c3cc(OC)c(O)cc3ccn21 | 0.41 nM (≈ 0.271 ng/mL) | Active | > 50 µM | 42.9 µM | > 50 µM | 26.2 µM | > 50 µM | – | –
COc1cc(-c2c3c4cc(OC)c(O[C@@H]5O[C@H](CO)[C@@H](O)[C@H](O)[C@H]5O)cc4oc(=O)c3n3ccc4cc(O[C@@H]5O[C@H](CO)[C@@H](O)[C@H](O)[C@H]5O)c(OC)cc4c23)ccc1O | 182.31 nM (≈ 150 ng/mL) | – | 0.026 µM | 0.118 µM | 0.036 µM | 0.04 µM | 0.074 µM | – | –
COc1cc2c(cc1O)oc(=O)c1c2c(-c2ccc(O[C@@H]3O[C@H](CO)[C@@H](O)[C@H]3O)c(OC)c2)c2c3cc(OC)c(O)cc3ccn21 | – | – | 0.659 µM | 0.332 µM | 2.11 µM | 0.614 µM | 0.224 µM | – | –
COc1cc2c(cc1O)oc(=O)c1c2c(-c2ccc(O[C@@H]3O[C@H](CO)[C@@H](O)[C@H](O)[C@H]3O)c(OC)c2)c2c3cc(OC)c(O[C@@H]4O[C@H](CO)[C@@H](O)[C@H](O)[C@H]4O)cc3ccn21 | 96.75 nM (≈ 79.7 ng/mL) | Active | 13.7 µM | 40.1 µM | 13.3 µM | 5.28 µM | 27.1 µM | – | –
COc1cc(-c2c3c4cc(OC)c(O[C@@H]5O[C@H](CO)[C@@H](O)[C@H]5O)cc4oc(=O)c3n3ccc4cc(O)c(OC)cc4c23)ccc1O | – | – | 2.86 µM | 0.627 µM | 2.69 µM | 1.16 µM | 0.862 µM | – | –

Further lines, with some results ahead:

solubility [2] | inhibition [3] | SMILES | IC50 (A549) | IC50 (HepG2) | IC50 (MDA-MB-231 [1]) | IC50 (HCT-116) | IC50 (HGC-27) | Activity (MDA-MB-231 [4]) | Activity (MDA-MB-231 [5])
0.12 nM (≈ 0.0794 ng/mL) | – | COc1cc(-c2c3c4cc(OC)c(O[C@@H]5O[C@H](CO)[C@H](O)[C@H](O)[C@H]5O)cc4oc(=O)c3n3ccc4cc(O)c(OC)cc4c23)ccc1O | 0.02 µM | 0.058 µM | 0.025 µM | 0.018 µM | 0.09 µM | – | –
0.37 nM (≈ 0.245 ng/mL) | – | COc1cc(-c2c3c4cc(OC)c(O[C@H]5O[C@H](CO)[C@@H](O)[C@H](O)[C@@H]5O)cc4oc(=O)c3n3ccc4cc(O)c(OC)cc4c23)ccc1O | 0.374 µM | 0.57 µM | 0.316 µM | 0.206 µM | 0.137 µM | – | –
257.78 nM (≈ 171 ng/mL) | – | COc1cc(-c2c3c4cc(OC)c(O)cc4oc(=O)c3n3ccc4cc(O[C@@H]5O[C@H](CO)[C@@H](O)[C@H](O)[C@H]5O)c(OC)cc4c23)ccc1O | 0.047 µM | 0.024 µM | 0.032 µM | 0.014 µM | 0.114 µM | – | –
2 nM (≈ 1.32 ng/mL) | – | COc1cc(-c2c3c4cc(OC)c(O[C@@H]5O[C@H](CO)[C@@H](O)[C@H](O)[C@H]5O)cc4oc(=O)c3n3ccc4cc(O)c(OC)cc4c23)ccc1O | 0.003 µM | 0.015 µM | 0.034 µM | 0.01 µM | 0.162 µM | Dose-dependent effect | Active
0.23 nM (≈ 0.152 ng/mL) | – | COc1cc(-c2c3c4cc(OC)c(O)cc4oc(=O)c3n3ccc4cc(O[C@H]5O[C@H](CO)[C@@H](O)[C@H](O)[C@@H]5O)c(OC)cc4c23)ccc1O | 3.24 µM | 3.88 µM | 1.99 µM | 1.42 µM | 0.219 µM | – | –
235.82 nM (≈ 156 ng/mL) | – | COc1cc(-c2c3c4cc(OC)c(O)cc4oc(=O)c3n3ccc4cc(O[C@@H]5O[C@H](CO)[C@H](O)[C@H](O)[C@H]5O)c(OC)cc4c23)ccc1O | 0.013 µM | 0.048 µM | 0.018 µM | 0.037 µM | 0.114 µM | – | –
0.14 nM (≈ 0.0926 ng/mL) | Active | COc1cc2c(cc1O)oc(=O)c1c2c(-c2ccc(O[C@H]3O[C@H](CO)[C@@H](O)[C@H](O)[C@@H]3O)c(OC)c2)c2c3cc(OC)c(O)cc3ccn21 | > 50 µM | > 50 µM | > 50 µM | > 50 µM | 31.3 µM | – | –
